Screening results as filed in PubChem BioAssay.
Most compounds without a hit are left out; they make up all but 2.3% or so of the library.
OXTR ag – human OXTR agonism. AID 2435. P30559. activation, % at 3 µM. CHO-OTR cells, Fluo-8 calcium fluorescence; normalized: DMSO 0%, oxytocin 100%. actives 0.32% (n = 320,000);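 active = activation above the mean of all tested compounds plus 3 SD, cutoff set per screening run, cut at about 20% in these data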;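 note: peak over basal fluorescence ratio from a 100 s FLIPR kinetic read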
Target sequence (P30559 whole entry, looked up): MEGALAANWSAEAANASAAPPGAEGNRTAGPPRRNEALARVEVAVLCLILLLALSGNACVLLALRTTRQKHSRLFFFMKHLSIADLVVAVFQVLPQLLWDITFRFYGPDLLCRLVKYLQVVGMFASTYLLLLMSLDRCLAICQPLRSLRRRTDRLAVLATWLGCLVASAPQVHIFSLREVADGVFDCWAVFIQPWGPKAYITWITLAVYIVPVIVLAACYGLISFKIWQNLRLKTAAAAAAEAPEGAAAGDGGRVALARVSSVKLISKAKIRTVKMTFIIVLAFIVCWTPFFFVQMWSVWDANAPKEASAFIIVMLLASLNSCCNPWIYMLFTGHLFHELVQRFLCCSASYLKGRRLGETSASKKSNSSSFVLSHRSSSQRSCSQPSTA
OXTR potentiate – potentiators of human oxytocin receptor; P30559; CHO-OTR cells, Fluo-8 calcium fluorescence, potentiator mode; 0% = oxytocin EC15, 100% = EC100; activation, % at 3 µM; actives 0.061% (n = 320,000); AID 2445;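 active = activation above that plate's cutoff, the mean activation of tested compounds plus 3 SD, cut at about 6.6% in these data, passing the limit was not always enough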;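 note: 100% uses oxytocin at 75 nM as the full agonist control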
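System: human OTR in CHO cells; Also added: sub-maximal oxytocin, roughly EC15; Timing: compound 6 min at room temperature before oxytocin, 100 s read; Technique: Fluo-8 intracellular calcium fluorescence, ex 470-495, em 515-575 nm; Controls: oxytocin EC15 low and EC100 high; Replication: singlicate.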
V1R ag counter – counter-screen for oxytocin receptor agonists: human V1a receptor agonists; CHO-V1R cells, Fluo-8 calcium fluorescence, agonist mode; 0% DMSO, 100% 3 nM vasopressin; activation, % at 3 µM; P37288; AID 2797; actives 0.25% (n = 320,000);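 active = activation above the mean activation of all tested compounds plus 3 SD, per screening run, cut at about 20% in these data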;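 note: signal is peak over basal fluorescence ratio across a 100 second FLIPR read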
TAAR1 ag – agonists of human TAAR1 | activation, % at 3 µM | AID 624467 | CHO RD-HGA16 TAAR1, Fluo-8 calcium fluorescence; vehicle wells 0%, saturating PEA agonist 100% | Q96RJ0 | actives 0.99% (n = 360,000);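 active = activation above the mean activation of all test compounds in the run plus 3 SD, cut at about 38% in these data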
Target sequence (Q96RJ0 whole entry, looked up): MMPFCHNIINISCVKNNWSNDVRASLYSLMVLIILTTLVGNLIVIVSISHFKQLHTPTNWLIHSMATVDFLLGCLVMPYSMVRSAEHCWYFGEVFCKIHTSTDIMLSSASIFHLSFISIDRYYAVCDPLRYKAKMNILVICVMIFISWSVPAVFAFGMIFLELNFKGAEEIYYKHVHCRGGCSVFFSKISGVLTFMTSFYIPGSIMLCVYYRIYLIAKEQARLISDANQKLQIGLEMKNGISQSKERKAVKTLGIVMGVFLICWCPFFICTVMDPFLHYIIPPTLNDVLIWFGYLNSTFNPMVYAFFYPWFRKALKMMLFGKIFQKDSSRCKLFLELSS
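Repeats: no replicates (n 1) | Material: CHO-derived RD-HGA16 cells with stable Gα16 and human TAAR1 | Technique: Kinetic Fluo-8 calcium fluorescence | Schedule: 17-24 h seeding, 75 min 37 °C dye, 30 min RT | Evaluation: % activation from peak over basal fluorescence ratio, DMSO-to-PEA scaled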
TAAR1 antagonist – antagonists of human TAAR1 | Q96RJ0 | CHO RD-HGA16 TAAR1, Fluo-8 calcium fluorescence, antagonist | inhibition, % at 3 µM | actives 1.5% (n = 360,000) | AID 624466;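 active = inhibition above a per-plate cutoff, the mean inhibition of test compounds on that plate plus 3 SD, cut at about 49% in these data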;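 note: 0% = DMSO plus EC80 beta-PEA response and 100% = DMSO alone without agonist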
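Material: CHO RD-HGA16 cells bearing hTAAR1; compound dosing: one-point dosing, 3 µM nominal final; schedule: dye loading 75 min at 37 °C, then 30 min room temperature; measured by: calcium fluorescence with Fluo-8; control set: vehicle and agonist controls; replication: n of 1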
TAAR1 ag confirm – confirmation of human TAAR1 agonists | actives 82% (n = 2,400) | CHO RD-HGA16 TAAR1, Fluo-8 calcium fluorescence; scaled: DMSO 0%, maximal phenethylamine 100% | AID 651783 | activation, % at 3 µM | shares compounds with TAAR1 ag;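 active = activation above a cutoff set at the run's mean compound activation plus 3 SD, cut at about 39% in these data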
Ga16 nonsel ag – nonselective agonist in parental cells, TAAR1 agonist counter-screen | shares compounds with TAAR1 ag | CHO-Ga16 parental, Fluo-8 calcium fluorescence; normalized to maximal ATP response, DMSO zero | activation, % at 3 µM | actives 50% (n = 2,400) | AID 651787;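 active = activation above the run cutoff, the mean activation over all tested wells plus 3 SD, cut at about 12% in these data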;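 note: 0% = DMSO wells and 100% = maximal ATP response on the peak over basal ratio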
TAAR1 desensitize – counter-screen for human TAAR1 agonists: agonists that desensitize TAAR1 | actives 46% (n = 2,400) | inhibition, % at 3 µM | shares compounds with TAAR1 ag | CHO RD-HGA16 hTAAR1, Fluo-8 calcium, beta-PEA response inhibition;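 active = inhibition above the run cutoff, the mean inhibition of all test compounds plus 3 SD, cut at about 49% in these data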;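 note: beta-PEA stimulus applied at its EC80; loss of beta-PEA calcium signal after compound pretreatment read as receptor desensitization; 0% = DMSO with beta-PEA at EC80 and 100% = DMSO alone without agonist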
Ga16 antag count – nonselective Ga16 antagonist in TAAR1 agonist counter-screen; shares compounds with TAAR1 ag; CHO-Ga16 ATP-induced calcium, Fluo-8 fluorescence; inhibition, % at 3 µM; actives 39% (n = 2,400); AID 651952;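 active = inhibition above the plate's mean compound inhibition plus 3 SD, computed per plate, cut at about 22% in these data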;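 note: 0% = EC80 ATP with DMSO and 100% = DMSO wells without ATP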
The depositor's hits bear a star; · = no result given.

SMILES	OXTR ag	OXTR potentiate	V1R ag counter	TAAR1 ag	TAAR1 antagonist	TAAR1 ag confirm	Ga16 nonsel ag	TAAR1 desensitize	Ga16 antag count
COC(=O)[C@]12C[C@H](CC(=O)N3CCC(c4ccccc4)CC3)C(=O)N(CCC3=CCCCC3)C1=C[C@H](C(C)(C)C)O[C@@H]2C	·	·	·	-0.5	-34.5	·	·	·	·
O=c1c2ccccc2nnn1CSc1ccccc1F	-1.7	4.8	-0.3	59.5*	45.1	6.2	2.5	3.1	11.6
Cc1ccc(C(=O)Nc2ncc(Cc3ccccc3)s2)o1	-0.2	-4.2	-0.7	1.0	-1.5	·	·	·	·
Cc1cc(C)c(OCC(=O)Nc2ccccc2N2CCOCC2)c(C)c1	14.1	-12.0	18.3	61.1*	54.7*	43.2*	34.1*	55.6*	51.6*
CCOC(=O)CC1C(=O)NCCN1C(=O)c1ccc(Cl)cc1Cl (centres undefined)	0.5	-11.8	1.3	73.2*	-2.3	3.0	-0.7	-2.9	11.0
Cc1ccc(NC(=O)c2ncn(CCCN(CCCn3cnc(C(=O)Nc4ccc(C)c(C)c4)n3)Cc3ccc4[nH]ccc4c3)n2)cc1C	·	·	·	1.5	-28.0	·	·	·	·
O=C(CCc1nc(-c2ccccc2Cl)no1)NCCc1ccccc1	0.1	-9.8	1.7	58.1*	-8.7	67.8*	2.5	43.2	10.7
CC(NC=O)c1nc2ccccc2n1CCc1ccccc1 (centres undefined)	0.7	-10.7	0.1	3.4	7.8	·	·	·	·
O=c1c2ccc(Cl)cc2[nH]c(=S)n1CCC1=CCCCC1	-1.7	2.6	0.4	-1.5	-9.7	·	·	·	·
Cc1ccc(C(=O)COC(=O)CNC(=O)c2ccccc2)s1	1.0	-2.6	0.2	7.3	-8.8	·	·	·	·
O=C(O)C1CC(=O)N(CCc2ccccc2)C1 (centres undefined)	0.7	-9.6	2.3	43.7*	16.8	71.7*	3.2	0.1	5.9
O=C(COC(=O)c1ccc2ccccc2c1O)Nc1ccccc1	·	·	·	1.7	-11.2	·	·	·	·
Cc1cccc(C)c1NC(=O)CN1C(=O)N(C)Cc2ccccc21	-0.1	-2.3	0.4	2.4	-1.0	·	·	·	·
CN(C)CCOC1(Cc2ccc(F)cc2)CCC(C(C)(C)C)CC1 (centres undefined)	·	·	·	56.0*	24.9	50.6*	34.3*	33.5	23.1*
CCCCN(C(=O)NC(=O)Nc1cccc(C)c1C)S(C)(=O)=O	14.0	-13.2	8.7	70.4*	24.9	58.5*	18.9*	17.6	10.4
C=CC[C@]1(c2ccccc2)C(=O)N2C[C@H]3CON(C)[C@H]3C[C@H]2c2ccccc21	·	·	·	0.7	-9.5	·	·	·	·
c1ccc(CCN=C2CCCc3c2[nH]c2ccccc32)cc1	-2.1	-8.0	0.1	95.1*	95.8*	98.7*	-0.3	101.4*	9.3
CCOC(=O)c1c(NC(=O)C(C)N2CCN(C(=O)c3ccco3)CC2)sc2c1CCCC2 (centres undefined)	1.5	-5.4	2.9	84.3*	87.0*	42.2*	36.6*	70.8*	58.8*
Oc1c(C(c2ccccc2)N2CCc3ccccc3C2)sc2ncnn12 (centres undefined)	0.1	-8.2	1.0	64.6*	-13.4	60.8*	0.3	25.8	11.5
Cc1ccccc1CN1CCC(n2nccc2NC(=O)CCOc2ccccc2)CC1	1.1	-6.6	4.9	3.7	1.1	·	·	·	·
O=C(O)COCC(=O)NCc1csc2ccccc12	0.1	-4.0	0.1	51.4*	-40.4	54.9*	-0.3	26.3	5.8
Cc1ccc(C(=O)NC(=S)Nc2cc(C(F)(F)F)ccc2Cl)cc1	0.2	-4.5	0.5	6.6	21.9	·	·	·	·
Cc1cc(C)c(NC(=O)COC(=O)c2ccc([N+](=O)[O-])s2)c(C)c1	-1.2	-5.5	1.6	3.1	-14.8	·	·	·	·
NC(=O)Nc1ccc(C(=O)OCC(=O)c2c[nH]c3ccccc23)cc1	1.2	-3.7	-0.1	47.7*	3.5	59.1*	0.5	14.9	12.9
N#CCC(=O)Nc1ccc(C(F)(F)F)cc1N1CCOCC1	0.5	-5.1	-0.8	1.4	-9.6	·	·	·	·
SMILES	OXTR ag	OXTR potentiate	V1R ag counter	TAAR1 ag	TAAR1 antagonist	TAAR1 ag confirm	Ga16 nonsel ag	TAAR1 desensitize	Ga16 antag count
COc1cccc(C(c2sc3nc(C)nn3c2O)N2CCc3ccccc3C2)c1 (centres undefined)	-0.6	-6.8	-0.5	54.3*	-11.7	56.3*	1.8	22.3	7.9
CCOC(=O)C(NCCc1ccccc1F)(NC(=O)CC)C(F)(F)F (centres undefined)	-0.5	-1.9	0.8	·	·	·	6.1	·	7.6
CC[n+]1ccccc1/C=C/c1ccc(N(C)C)cc1	·	·	·	9.3	13.6	·	·	·	·
CC(C)[C@H](NC(=O)C1CC1)C(=O)N1CCC[C@H]1C(=O)NCCc1ccccc1Cl	·	·	·	61.9*	69.0*	92.4*	2.4	89.9*	-2.2
O=C(Nc1ccc(C(=O)NCCCN2CCCCC2)cc1)C1=CSCCO1	0.5	-5.3	0.8	2.6	1.6	·	·	·	·
COc1ccccc1CCNC(=O)CC1C(=O)NCCN1CCCc1ccccc1 (centres undefined)	-0.8	-14.2	3.7	74.0*	16.9	71.0*	2.5	42.7	11.2
CCOc1ccc(-c2c(C(=O)N/N=C(\C)c3cccnc3)nnn2-c2nonc2N)cc1	-1.1	-10.0	1.2	5.6	-10.5	·	·	·	·
O=C(/C=C/c1ccc(Br)cc1)NC(=S)NNC(=O)c1ccco1	5.5	-7.7	4.6	70.1*	60.8*	78.6*	45.1*	66.2*	46.0*
COc1cccc(/C=C(/C(=O)OCC(=O)NC2CCCC(C)C2C)c2ccccc2)c1 (centres undefined)	0.7	-4.7	1.4	1.3	40.0	·	·	·	·
COc1ccc(C(=O)NNC(=S)NC(=O)c2ccco2)cc1	17.7	-12.4	19.1	58.8*	12.8	66.0*	38.6*	15.8	13.1
CC(C)Nc1nc(NC(C)(C)C)nc(Oc2ccc(=O)n(-c3ccccc3)n2)n1	2.3	6.1	11.6	69.7*	-16.0	75.5*	54.0*	-0.6	1.2
